Converted amounts (≈) assume the structure as drawn.
Columns and labels:
[1] = tested on: Acinetobacter baumannii; test: Antibacterial activity against Acinetobacter baumannii ATCC 19606 after 18 to 20 hrs by broth microdilution assay; assay type: functional; settings: ATCC 19606 = CIP 70.34 = JCM 6841
Procedure, shortened: (§1)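 Bacteria grown overnight at 37 °C with shaking in nutrient broth or Mueller-Hinton broth (MHB). Cultures were diluted 50-fold in MHB and grown 1.5–3 h to mid-log phase, then set at 5×10^5 CFU/mL final. Compounds were 2-fold serially diluted, final 32 to 0.015 µg/mL, 1% DMSO. […] Two independent experiments of n = 2 (n = 4).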

[2] = tested on: Pseudomonas aeruginosa; test: Antibacterial activity against Pseudomonas aeruginosa ATCC 27853 after 18 to 20 hrs by broth microdilution assay; assay type: functional; procedure, shortened: as §1
[3] = tested on: Klebsiella pneumoniae; test: Antibacterial activity against multidrug-resistant Klebsiella pneumoniae ATCC 700603 after 18 to 20 hrs by broth microdilution assay; assay type: functional
Procedure, shortened: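 Strains were grown overnight at 37 °C with shaking in nutrient broth or MHB, diluted 50-fold in MHB and grown 1.5–3 h to mid-log. Compounds were 2-fold serially diluted in MHB at 32 to 0.015 µg/mL final (1% DMSO) with 5×10^5 CFU/mL. […] Two independent experiments of n = 2 (n = 4).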

[4] = tested on: Escherichia coli; test: Antibacterial activity against Escherichia coli ATCC 25922 after 18 to 20 hrs by broth microdilution assay; assay type: functional; procedure, shortened: as §1
[5] = tested on: Staphylococcus aureus; test: Antibacterial activity against glycopeptide-intermediate resistant Staphylococcus aureus NARSA NRS17 after 18 to 20 hrs by broth microdilution assay
[6] = tested on: Staphylococcus aureus; test: Antibacterial activity against glycopeptide-intermediate/methicillin-resistant Staphylococcus aureus NARSA NRS1 after 18 to 20 hrs by broth microdilution assay
[7] = tested on: Staphylococcus aureus; test: Antibacterial activity against vancomycin-resistant Staphylococcus aureus NARSA VRS10 after 18 to 20 hrs by broth microdilution assay
[8] = tested on: Candida albicans; test: Antifungal activity against Candida albicans ATCC 90028 after 18 to 20 hrs by broth microdilution assay; assay type: functional
[9] = tested on: Cryptococcus neoformans; test: Antifungal activity against Cryptococcus neoformans H99 ATCC 208821 after 18 to 20 hrs by broth microdilution assay; assay type: functional; settings: var. grubii H99 ATCC 208821
[10] = Cytotoxicity against HEK293 cells after 24 hrs by resazurin dye-based fluorescence analysis; assay type: cell-based; settings: human
Procedure, shortened: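 HEK293 cells were seeded at 3000/well in DMEM with 10% FBS and attached for 24 h at 37 °C, 5% CO₂. A compound concentration series was applied for 24 h. Resazurin was added at 10 µM for 2 h and fluorescence read at ex/em 560/590. Results are average percentage of control ± SD of duplicate wells.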

[11] = Drug localization in methicillin-resistant Staphylococcus aureus subsp. aureus Rosenbach ATCC 43300 at 10 ug/ml after 20 mins by confocal microscopic analysis; assay type: ADME
Procedure, shortened: (§2)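 MRSA ATCC 43300 was grown overnight in LB broth at 37 °C with gentle shaking, then incubated 20 min at 37 °C with 10 µg/mL fluorescent compound in LB. Cells were fixed in 4% paraformaldehyde for 20 min, wet-mounted on slides and imaged by confocal microscopy.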

[12] = Drug localization in […] Escherichia coli ATCC 25922 at 10 ug/ml after 20 mins by confocal microscopic analysis; assay type: ADME
Procedure, shortened: (§3)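 E. coli ATCC 25922 was grown overnight in LB broth at 37 °C with gentle shaking. Cells were exposed to 10 µg/mL fluorescent compound in LB for 20 min at 37 °C. Localisation was imaged by confocal microscopy, including 3D rendering.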

[13] = Drug localization in peripheral region of methicillin-resistant Staphylococcus aureus subsp. aureus Rosenbach ATCC 43300 at 10 ug/ml after 20 mins by confocal microscopic analysis; assay type: ADME; procedure, shortened: as §2
[14] = Drug localization in peripheral region of […] Escherichia coli ATCC 25922 at 10 ug/ml after 20 mins by confocal microscopic analysis; assay type: ADME; procedure, shortened: as §3
[15] = tested on: Staphylococcus aureus; test: microbe, parasite or virus in culture; settings: ATCC 43300
[16] = tested on: Streptococcus pneumoniae; test: microbe, parasite or virus in culture; settings: ATCC 700677
[17] = tested on: Staphylococcus aureus; test: Antibacterial activity against methicillin-resistant Staphylococcus aureus ATCC 43300 after 20 hrs by micro-broth dilution assay; assay type: functional; settings: ATCC 43300, 20 h
[18] = tested on: Escherichia coli; test: Antibacterial activity against Escherichia coli ATCC 25922 after 20 hrs by micro-broth dilution assay; assay type: functional; settings: ATCC 25922, 20 h
[19] = tested on: Pseudomonas aeruginosa; test: Antibacterial activity against Pseudomonas aeruginosa ATCC 27853 after 20 hrs by micro-broth dilution assay; assay type: functional; settings: ATCC 27853, 20 h
[20] = tested on: Pseudomonas aeruginosa; test: Antibacterial activity against Pseudomonas aeruginosa ATCC 27853 assessed as zone of inhibition at 50 ug/disc after 20 hrs by disk diffusion assay; assay type: functional; settings: ATCC 27853, 20 h, read-out: IZ
Procedure, shortened: (§4)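 Disks loaded with 50 µg compound. Isolate suspensions were adjusted to 0.5 McFarland in 0.9% NaCl and swabbed onto nutrient agar plates, with zones of inhibition measured. Controls: 10 µg colistin sulphate disk, 10 µL DMSO, and a plate swabbed with saline from the dispenser.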

[21] = tested on: Klebsiella pneumoniae; test: Antibacterial activity against Klebsiella pneumoniae ATCC 13883 assessed as zone of inhibition at 50 ug/disc after 20 hrs by disk diffusion assay; assay type: functional; settings: ATCC 13883, 20 h, read-out: IZ; procedure, shortened: as §4
[22] = tested on: Staphylococcus aureus; test: Antibacterial activity against methicillin-resistant Staphylococcus aureus ATCC 43300 assessed as zone of inhibition at 50 ug/disc after 20 hrs by disk diffusion assay; assay type: functional; settings: ATCC 43300, 20 h, read-out: IZ
Procedure, shortened: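 Disk diffusion, 50 µg compound per disk. Bacterial suspensions were adjusted to 0.5 McFarland in 0.9% NaCl and swabbed onto nutrient agar plates. Controls were a 10 µg colistin sulphate disk, 10 µL DMSO, and a plate swabbed with saline from the dispenser.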

[23] = tested on: Acinetobacter baumannii; test: Antibacterial activity against Acinetobacter baumannii ATCC 19606 assessed as zone of inhibition at 50 ug/disc after 20 hrs by disk diffusion assay; assay type: functional; settings: ATCC 19606 = CIP 70.34 = JCM 6841, 20 h, read-out: IZ; procedure, shortened: as §4
[24] = tested on: Enterococcus faecium; test: Antibacterial activity against Enterococcus faecium ATCC 700221 assessed as zone of inhibition at 50 ug/disc after 20 hrs by disk diffusion assay; assay type: functional; settings: ATCC 700221, 20 h, read-out: IZ; procedure, shortened: as §4

Row | Compound | MIC [1] | MIC [2] | MIC [3] | MIC [4] | MIC [5] | MIC [6] | MIC [7] | MIC [8] | MIC [9] | CC50 at 24 h [10] | Drug uptake [12] | MIC [15] | MIC [16] | further results
1 | CCCNc1ccc2c3c(cccc13)C(=O)N(CCCCCCCCCCCC1O[C@@H]3[C@@H]4C[C@H]([C@@H]3O1)[C@@H](C(=O)NCCNC(=N)N)[C@@H]4C(=O)NCCNC(=N)N)C2=O.Cl.Cl (some centres undefined) | > 32 µg/mL | > 32 µg/mL | > 32 µg/mL | > 32 µg/mL | 4 µg/mL | 4 µg/mL | 2 µg/mL | 128 µg/mL | 0.25 µg/mL | > 50 µg/mL | Active | 1 µg/mL | 1 µg/mL | Drug uptake [11]: Active; Drug uptake [13]: Active; Drug uptake [14]: Active
2 | CCCN1C(=O)c2cccc3c(N)ccc(c23)C1=O | – | – | – | – | – | – | – | – | – | – | Active | – | – | Drug uptake [11]: Active
3 | CCCCCCCCCCCCCCCC1O[C@@H]2[C@@H]3C[C@H]([C@@H]2O1)[C@@H](C(=O)NCCNC(=N)NCc1ccccc1)[C@@H]3C(=O)NCCNC(=N)NCc1ccccc1.Cl.Cl (some centres undefined) | > 128 µg/mL | > 128 µg/mL | > 128 µg/mL | > 128 µg/mL | 0.25 µg/mL | 0.5 µg/mL | 0.5 µg/mL | – | – | 7.8 µg/mL | – | 0.25 µg/mL | 1 µg/mL | –
4 | CCCNc1ccc([N+](=O)[O-])c2nonc12 | – | – | – | – | – | – | – | – | – | – | Active | – | – | Drug uptake [13]: Active
5 | Cl.Cl.N=C(N)NCCNC(=O)[C@@H]1[C@@H]2C[C@@H]([C@@H](OCc3ccc(C(F)(F)F)cc3)[C@H]2OCc2ccc(C(F)(F)F)cc2)[C@H]1C(=O)NCCNC(=N)N | – | – | – | – | – | – | – | – | – | – | – | – | – | MIC [17]: 8 µg/mL; MIC [18]: 8 µg/mL; MIC [19]: 8 µg/mL
6 | CCCCCCCC1O[C@@H]2[C@@H]3C[C@H]([C@@H]2O1)[C@@H](C(=O)NCCNC(=O)c1ccc(C(=O)NC(=N)N)[nH]1)[C@@H]3C(=O)NCCNC(=O)c1ccc(C(=O)NC(=N)N)[nH]1.Cl.Cl (some centres undefined) | > 128 µg/mL | > 128 µg/mL | > 128 µg/mL | > 128 µg/mL | > 128 µg/mL | > 128 µg/mL | 128 µg/mL | – | – | > 100 µg/mL | – | > 128 µg/mL | > 128 µg/mL | –
7 | CCCCCCCCCCCCCCCC1O[C@@H]2[C@@H]3C[C@H]([C@@H]2O1)[C@@H](C(=O)NCCNC(=N)N)[C@@H]3C(=O)NCCNC(=N)N.Cl.Cl (some centres undefined) | – | – | – | – | – | – | – | – | – | – | – | – | – | MIC [17]: 1 µg/mL
8 | Cl.Cl.N=C(N)NCCNC(=O)[C@@H]1[C@@H]2C[C@@H]([C@H]3OC(CCCCCCCCCCCNc4ccc([N+](=O)[O-])c5nonc45)O[C@@H]23)[C@H]1C(=O)NCCNC(=N)N (some centres undefined) | 32 µg/mL | 32 µg/mL | > 32 µg/mL | 8 µg/mL | 1 µg/mL | 4 µg/mL | 0.5 µg/mL | 16 µg/mL | 4 µg/mL | > 50 µg/mL | Active | 1 µg/mL | 1 µg/mL | zone of inhibition at 50 µg/disc [20]: 9 mm; zone of inhibition at 50 µg/disc [21]: 8.5 mm; zone of inhibition at 50 µg/disc [22]: 9 mm; Drug uptake [11]: Active; Drug uptake [13]: Active; Drug uptake [14]: Active
9 | Cl.Cl.Cl.N=C(N)NCCNC(=O)[C@@H]1[C@@H]2C[C@@H]([C@H]3OC(CCCCCCCCCCCN)O[C@@H]23)[C@H]1C(=O)NCCNC(=N)N (some centres undefined) | > 32 µg/mL | > 32 µg/mL | > 32 µg/mL | > 32 µg/mL | 16 µg/mL | 8 µg/mL | 8 µg/mL | – | – | > 50 µg/mL | – | 16 µg/mL | 8 µg/mL | zone of inhibition at 50 µg/disc [23]: 12 mm; zone of inhibition at 50 µg/disc [20]: 12 mm; zone of inhibition at 50 µg/disc [21]: 14.5 mm; zone of inhibition at 50 µg/disc [22]: 14 mm
10 | CCCCCCCC1O[C@@H]2[C@@H]3C[C@H]([C@@H]2O1)[C@@H](C(=O)NCCNC(=N)NCc1ccccc1)[C@@H]3C(=O)NCCNC(=N)NCc1ccccc1.Cl.Cl (some centres undefined) | > 32 µg/mL | 32 µg/mL | > 32 µg/mL | 8 µg/mL | 1 µg/mL | 2 µg/mL | 1 µg/mL | 128 µg/mL | 2 µg/mL | > 50 µg/mL | – | 2 µg/mL | 2 µg/mL | zone of inhibition at 50 µg/disc [23]: 10 mm; zone of inhibition at 50 µg/disc [20]: 13 mm; zone of inhibition at 50 µg/disc [21]: 15 mm; zone of inhibition at 50 µg/disc [22]: 17 mm; zone of inhibition at 50 µg/disc [24]: 18 mm
11 | OC(Cn1cncn1)(Cn1cncn1)c1ccc(F)cc1F [FLUCONAZOLE] | – | – | – | – | – | – | – | 1 µg/mL (≈ 3.27 µM) | 8 µg/mL (≈ 26.1 µM) | – | – | – | – | –
12 | CC/C(=C(\c1ccccc1)c1ccc(OCCN(C)C)cc1)c1ccccc1 [TAMOXIFEN] | – | – | – | – | – | – | – | – | – | 13 µg/mL (≈ 35 µM) | – | – | – | –
13 | CN[C@H](CC(C)C)C(=O)N[C@H]1C(=O)N[C@@H](CC(N)=O)C(=O)N[C@H]2C(=O)N[C@H]3C(=O)N[C@H](C(=O)N[C@H](C(=O)O)c4cc(O)cc(O)c4-c4cc3ccc4O)[C@H](O)c3ccc(c(Cl)c3)Oc3cc2cc(c3O[C@@H]2O[C@H](CO)[C@@H](O)[C@H](O)[C@H]2O[C@H]2C[C@](C)(N)[C@H](O)[C@H](C)O2)Oc2ccc(cc2Cl)[C@H]1O [VANCOMYCIN] | – | – | – | – | – | – | > 64 µg/mL | – | – | – | – | – | 1 µg/mL (≈ 0.69 µM) | –
